Dynein transport = blocks dynein driven cargo transport along microtubules | 220,000 tested, 0.47% active | z-score, hits read low | 3617.4 mouse cells, GR-EGFP nuclear translocation imaging; test concentration mostly 20 µM; stimulated with dexamethasone, 1 µM; stronger effect = lower value;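 active = plate z-score of nuclear minus cytoplasmic receptor signal below a set negative limit, without overly bright fluorescence or cell loss, cut at about -3.5 in these data, passing the limit was not always enough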;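 also: z-score of nuclear minus cytoplasmic ring GR-EGFP intensity difference per well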
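Buffer or medium: tet-free, stripped-serum medium; reagent: dexamethasone at 1.0 µM final, 30 min; incubation: 48 h induction, 1 h compound, 30 min dex at 37 °C; measured by: formaldehyde fixation, Hoechst nuclear stain, 10x automated fluorescence imaging; read-out: nuclear-to-cytoplasmic GR-EGFP distribution per well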
MT stabilize HCS = microtubule stabilizers in HeLa cells; 200,000 tested, 0.83% active; AID 2205; HeLa tubulin immunostaining HCS, 24 h; share of cells brighter than vehicle mean+2SD; % tubulin-high responders, % at 10 µM;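 active = plate Z-score above 3 for both tubulin-high and condensed-nucleus cell shares, with cell loss under 80%, at 10 µM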;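 also: anti alpha tubulin signal scored within the nucleus-defined area of each cell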
bCat nuc transl = modulators of beta-catenin nuclear translocation. HeLa beta-catenin nuclear translocation, immunofluorescence imaging. nuclear translocation activity, % at 5 µM. 190,000 tested, 0.3% active. AID 1665;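 active = nuclear translocation activity above 50% at 5 µM, with a well cell count of 50 or more; inconclusive = wells under 50 cells across six images, flagged as toxic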;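 also: per-cell ratio of nuclear to cytoplasmic median beta-catenin stain intensity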
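Test system: human HeLa cells, native beta-catenin. Compound dosing: 5 µM primary single dose, 0.1% DMSO, 0.02–20 µM confirmation series. Incubation: compound exposure 24 h at 37°C. Detection: beta-catenin immunostaining with DAPI counterstain, 20x imaging, 6 fields/well. Read-out basis: Nuclear/cytoplasmic beta-catenin signal ratio, % activation.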
Lmaj promast = inhibitors of Leishmania major promastigote growth. Leishmania major promastigotes, resazurin fluorescence viability. inhibition, % at 10 µM. 200,000 tested, 9% active. AID 1063; in the data active = inhibition above about 50%;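 also: promastigotes grown with compound for 44 hours at 28 °C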
HSV replic up = increases HSV replication in cells | AID 1956 | maximum fold increase | 220,000 tested, 0.005% active | HSV replication augmentation in cells, fold increase; in the data active = maximum fold increase above about 1.5; inconclusive = no clear call, values can overlap the other calls; tested in PC3 cells
Of the large screens only hits and unclear results are named; the others gave an inactive call. Shown are actives, neighbours in structure and some others; about 8.9% of the full set was active somewhere.

O=C1[C@H]2C(c3ccccc3)=NN(c3ccccc3)[C@H]2C(=O)N1c1ccccc1	none
Cc1cc(C)c2cccc(N)c2n1	none
COc1cc(NC(=O)C2CCCO2)c(OC)cc1NC(=O)c1ccccc1 (centres undefined)	Lmaj promast 83 (no result: bCat nuc transl)
Cc1noc2ncnc(Sc3ccccc3Cl)c12	Lmaj promast 80.2
S=C(Nc1ccc(Cl)cc1)NC1CC2CCC(C1)N2Cc1ccccc1 (centres undefined)	Lmaj promast 100
COc1ccccc1NS(=O)(=O)c1cc(NC(=O)c2ccccc2F)ccc1N1CCOCC1	none
COC(=O)c1sc(NC(=O)/C=C/c2ccc(C)cc2)nc1C	none (no result: HSV replic up)
CC(C)C(NS(=O)(=O)c1cccc2nsnc12)C(=O)NCc1ccco1 (centres undefined)	none (no result: MT stabilize HCS, Lmaj promast)
CCOC(=O)C1=C(C)NC(=S)N(C(C)=O)C1c1ccc(Cl)cc1 (centres undefined)	none
CSc1ncc(-c2ccccc2)cn1	none
O=C(CCl)Nc1ccc(N=Nc2ccccc2)cc1	Lmaj promast 100 (no result: bCat nuc transl)
CC(=O)c1cc(CN2CCN(Cc3ccc(C)cc3)C(CCO)C2)cs1 (centres undefined)	Lmaj promast 73
O=C(/C=C/c1ccc2c(c1)OCO2)Nc1cc(S(=O)(=O)N2CCOCC2)ccc1N1CCOCC1	Lmaj promast 64 (no result: bCat nuc transl)
O=C(N/N=C1\CCc2ccccc21)c1ccncc1	none
Cc1nc(S(=O)(=O)Cc2ccccc2Cl)nc2c1CCC2	none
CC(C)N1CCC(N2CCN(Cc3ccc(-c4ccccc4Cl)o3)CC2CCO)CC1 (centres undefined)	Lmaj promast 89
COc1cc(/C=C/C(=O)OCC(=O)NC(=O)NC23CC4CC(CC(C4)C2)C3)ccc1OCC#N	Lmaj promast 93
CCc1ccc(OC2=NS(=O)(=O)c3ccccc32)cc1	none
COc1cccc(OCC(=O)Nc2cc(Cl)ccc2Oc2ccccc2)c1	Lmaj promast 95
COc1ccc(NC(=O)CN(c2ccccc2)S(=O)(=O)N(C)C)cc1OC	none (no result: bCat nuc transl, HSV replic up)
COc1cc(C=O)ccc1OCCCOc1ccccc1C(=O)O	none
COc1ccc(N2CC(C(=O)Nc3ncccc3C)CC2=O)cc1 (centres undefined)	none
CCN1CCN(Cc2ccc(OC)c(OCc3ccccc3)c2)CC1	none
N=c1c2c(-c3ccccc3)c(-c3ccccc3)oc2ncn1CCCN1CCOCC1	Lmaj promast 87
Cn1c(Cc2ccccc2)[n+](C)c2ccccc21	none
CCOC(=O)C1=C(c2ccccc2)NC(=S)NC1c1ccc(Cl)c([N+](=O)[O-])c1 (centres undefined)	Lmaj promast 58
CC1CCCCN1C/C=C/c1ccccc1[N+](=O)[O-] (centres undefined)	Lmaj promast 85
O=C(Cn1ncc(Cl)c(Cl)c1=O)NCC1CCCCC1	Dynein transport -6.2
CCOC(=O)c1ccc(NC(=S)N(CCCN2CCCC(C)C2)Cc2cccs2)cc1 (centres undefined)	Lmaj promast 97
O=C(O)C1C2C=CC(C2)C1C(=O)NCc1ccco1 (centres undefined)	none
O=C(NNC(=O)c1ccccn1)c1cccc([N+](=O)[O-])c1	Lmaj promast 58
CCC1CCCCN1C1Sc2ccc(C(=O)OC)cc2NC1=O (centres undefined)	Lmaj promast 100
N#CC1=C(N)NC(SCc2ccccc2)=C(C#N)C12CCCCC2	MT stabilize HCS 29.7, bCat nuc transl 57.9, Lmaj promast 99.0 (no result: HSV replic up)
Cc1cccc2cc(CN(Cc3ccco3)C(=O)c3cccs3)c(=O)[nH]c12	none (no result: bCat nuc transl)
COc1ccc(N2CCN(C(=O)C3CC(O)CN3S(=O)(=O)c3ccc([N+](=O)[O-])cc3)CC2)cc1 (centres undefined)	none
O=C(NCCc1ccccc1)/C(=N\O)c1ccccc1	none (no result: HSV replic up)
Cc1cccc2sc(NC(=O)C3CCN(S(=O)(=O)c4cc([N+](=O)[O-])ccc4Cl)CC3)nc12	Lmaj promast 90.3
CCCN1Cc2cccc(C(=O)Nc3ccc4c(c3)OCO4)c2C1=O	none (no result: HSV replic up)
COc1ccc(NC(=O)C2CC(=O)N(c3cc(C)ccc3C)C2)cc1 (centres undefined)	none (no result: bCat nuc transl)
O=C(COc1cccc2c1CCN(Cc1ccccc1F)C2=O)N1CCCCC1	none
CC12CCC(C(=O)N(CC3CO3)C1=O)C2(C)C (centres undefined)	none
COc1cc2c(cc1NS(=O)(=O)N1CCCC1)oc1ccccc12	Lmaj promast 100
CN(C)CCSc1nc(-c2ccccc2)nc2c1CCCC2	none (no result: MT stabilize HCS, Lmaj promast)
CN(Cc1ccccc1)S(=O)(=O)c1ccc2[nH]cc(C(=O)NCC3CCCO3)c(=O)c2c1 (centres undefined)	Lmaj promast 99 (no result: HSV replic up)
CCn1c(C)nc2cc(C(=O)N/N=C/c3cccc(O)c3O)ccc21	Lmaj promast 98.3
COc1ccc(Cn2c(C3CCCCC3)nc3c(c(=O)c4ccccc4n3C)c2=O)cc1	none (no result: MT stabilize HCS, Lmaj promast)
Cc1cc(C)n(C(=O)c2cccc(S(=O)(=O)N3CCCCC3)c2)n1	none (no result: MT stabilize HCS, Lmaj promast)
O=C1Nc2ccc(Br)cc2C12NNc1ccccc1O2 (centres undefined)	Lmaj promast 73
Cc1c(Nc2nc3ccccc3nc2N2CCN(c3ccccc3)CC2)c(=O)n(-c2ccccc2)n1C	Lmaj promast 53
Cc1cccc(NC(=O)c2ccc(S(=O)(=O)N3CCOCC3)cc2)n1	none
Clc1ccc(-c2c[n+](Cc3cccc(Cl)c3)c3n2CCC3)cc1	Lmaj promast 100
COC(=O)C1=C(C)N(c2ccccc2)/C(=C/c2cccs2)C1=O	Lmaj promast 51.5
Cc1ccc2c(c1)C(c1ccccc1)N(C(=O)c1ccc(Br)o1)CC(=O)N2 (centres undefined)	Lmaj promast 94.6 (no result: bCat nuc transl, HSV replic up)
CCN1C(=O)/C(=C\c2nc3ccccc3c(=O)n2-c2ccccc2)c2ccccc21	Lmaj promast 77
c1ccc2c(NCC3CCCO3)nc(N3CCOCC3)nc2c1 (centres undefined)	none
COCCN(C(=S)Nc1c(C)cccc1C)C(C)c1cccs1 (centres undefined)	Lmaj promast 56
CCOC(=O)c1csc(NC(=O)Nc2cccc(Cl)c2)n1	Lmaj promast 87
CC(C)Cn1cnc2c(=O)oc3ccccc3c21	none (no result: bCat nuc transl)
Cc1ccccc1NCC(=O)N/N=C/c1c[nH]c2ccccc12	none
COCCSc1ccccc1C(=O)Nc1cc(C)ccn1	none
CCc1cccc(C)c1NC(=O)CSc1nc(-c2ccccc2F)nc2nc[nH]c12	Lmaj promast 62.0

Assay outcomes: PubChem, several laboratories
